Experiments:
H9c2 [1] = assay: Cytotoxicity against differentiated rat H9c2 cells assessed as reduction in cell viability at 10 nM after 24 hrs by MTT assay; assay type: cell-based; conditions: h9c2, 24 h, 0.01 µM
Procedure, shortened: (§1)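 H9C2 rat embryonic ventricular cell line, grown subconfluent in DMEM-F12 with 10% heat-inactivated FBS; differentiated cells obtained in 1% FCS medium with 10 nM retinoic acid added daily with medium renewal. Cells, undifferentiated or differentiated, exposed 24 h to 10 nM, 1, 10 or 100 µM compound; viability by MTT reduction to formazan, optical density at 570 nm, expressed as percent of control.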

H9c2 [2] = assay: Cytotoxicity against differentiated rat H9c2 cells assessed as reduction in cell viability at 1 uM after 24 hsr by MTT assay; assay type: cell-based; conditions: h9c2, 1 µM; procedure, shortened: as §1
H9c2 [3] = assay: Toxicity against undifferentiated rat H9c2 cells assessed as reduction in cell viability at 100 uM after 24 hrs by MTT assay; assay type: cell-based; conditions: h9c2, 24 h; procedure, shortened: as §1
H9c2 [4] = assay: Increase in cytoplasmic intracellular calcium level in differentiated rat H9c2 cells depolarized through 60 mM KCl application in presence of extracellular calcium assessed as cells that prolonged KCl-dependent intracellular [Ca2+] transient at 10 uM by Fura-2-AM dye based epifluorescent microscopy; assay type: functional
Procedure, shortened: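 Differentiated H9C2 cardiomyocytes (10 nM retinoic acid daily, 1% FCS) loaded with Fura 2-AM for 40 min, then 15 min at 37 °C in NES. Depolarized with 60 mM KCl in NES with extracellular Ca2+. 10 µM compound given within 30 s after start of the KCl-dependent plateau. Ratio imaging at 340/380 nm excitation, 510 nm emission. Scored as percent of tested cells (n per compound) with prolonged transient.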

H9c2 [5] = assay: Cytotoxicity against differentiated rat H9c2 cells assessed as reduction in cell viability at 10 uM after 24 hrs by MTT assay; assay type: cell-based; conditions: h9c2, 24 h; procedure, shortened: as §1
H9c2 [6] = assay: Cytotoxicity against differentiated rat H9c2 cells assessed as reduction in cell viability at 100 uM after 24 hrs by MTT assay; assay type: cell-based; conditions: h9c2, 24 h; procedure, shortened: as §1
H9c2 [7] = assay: Increase in cytoplasmic intracellular calcium level in differentiated rat H9c2 cells at 10 uM by Fura-2-AM dye based epifluorescent microscopy; assay type: functional
Procedure, shortened: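 Retinoic acid (10 nM, daily)-differentiated H9C2 cells loaded 40 min with Fura 2-AM, washed in NES, held 15 min at 37 °C for dye de-esterification. Cells stimulated directly with 10 µM compound; single living cells imaged by epifluorescence microscopy, excitation 340/380 nm, emission 510 nm, whole-cell fluorescence ratio. Minimum 10, maximum 25 cells per compound; percentage of cells showing basal [Ca2+]i increase.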

SMILES | Activity (H9c2 [1]) | Activity (H9c2 [2]) | Activity (H9c2 [3]) | Activity (H9c2 [4]) | Activity (H9c2 [5]) | Activity (H9c2 [6]) | Activity (H9c2 [7])
CCC(NC(=O)c1cc(C#N)c(=O)[nH]c1C)c1ccccc1 (centres undefined) | 90% | 90% | 50% | 30% | 75% | 50% | 
Cc1ccc(C#N)c(=O)[nH]1 | 90% | 90% | 50% | 45% | 75% | 50% | 78%
Cc1[nH]c(=O)c(C#N)cc1-c1ccncc1 [MILRINONE] | 90% | 90% |  | 50% | 75% | 50% | 
CCOC(=O)c1cc(C#N)c(=O)[nH]c1C |  |  |  | 0% |  |  | 
Cc1[nH]c(=O)c(C#N)cc1C(=O)O |  |  |  | 0% |  |  | 
CCOC(=O)N1CCC(NC(=O)c2cc(C#N)c(=O)[nH]c2C)CC1 | 90% | 90% | 20% | 25% | 75% | 50% | 
Cc1[nH]c(=O)c(C#N)cc1C(=O)OCCSc1nc2ccccc2s1 |  |  |  | 0% |  |  | 
Cc1[nH]c(=O)c(C#N)cc1C(=O)OCc1ccccc1 |  |  |  | 0% |  |  | 
Cc1[nH]c(=O)c(C#N)cc1C(=O)OCCSc1ccccn1 |  |  |  | 0% |  |  | 
Cc1[nH]c(=O)c(C#N)cc1C(=O)NCc1ccccc1 | 90% |  | 20% | 40% | 75% |  | 
Cc1[nH]c(=O)c(C#N)cc1C(=O)NC(C)c1ccccc1 (centres undefined) |  |  |  | 0% |  |  | 

— ChEMBL document CHEMBL1275288, “Effect of milrinone analogues on intracellular calcium increase in single living H9C2 cardiac cells” (Eur J Med Chem, 2010)
